The entries come from a sample that favours hits as a whole.
INS promoter act: TRM-6 insulin promoter activation; TRM-6 cells, insulin promoter eGFP reporter, imaging; plate-scaled: unstimulated 0, stimulated control 100; 130,000 tested, 0.81% active; activation, % at 2 µM; AID 1296;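 active = activation at 2 µM above a set limit, confirmed on inspection of the cell images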;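 also: share of cells whose green reporter signal exceeds an intensity cutoff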
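Material: Human fetal islet-derived TRM-6 cells with tamoxifen-inducible insulin promoter–eGFP reporter | Medium: Low-glucose (5.5 mM) medium with tamoxifen | Probe or stimulus: Tamoxifen inducer, 0.75 µM, in seeding medium | Schedule: Tamoxifen pre-incubation 15 h overnight, then compound exposure 48 h at 37 °C | Detection: High-content imaging of fixed cells with Hoechst nuclear stain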
Numbers stand for hits; n = inactive.

SMILES | INS promoter act
COc1ccc(OC)c(-c2c(C#N)c(N)nc3c2c(=O)nc2sccn23)c1 | n
O=C(NCC1CCCO1)c1cc(-c2ccc(Cl)cc2Cl)on1 (centres undefined) | 86
O=C(Nc1ccc2nc3n(c(=O)c2c1)CCCC3)c1cccc([N+](=O)[O-])c1 | n
O=C(COc1ccc([N+](=O)[O-])cc1)N/N=C/c1cc([N+](=O)[O-])ccc1N1CCOCC1 | n
CC(=O)Nc1nc(-c2ccccc2)nc(C)c1C(C)=O | n
Cc1ccc(Sc2ncccc2COC(=O)NC(C)C)cc1 | n
O=C(NCc1ccccc1)Nc1cccn(Cc2ccccc2Cl)c1=O | n
CC[n+]1c(/C=C/C=C/N(C(C)=O)c2ccccc2)sc2cc(OC)ccc21 | 270.4
CC(=O)c1ccc(NC(=O)CCCN2C(=O)/C(=C/C(C)=C/c3ccccc3)SC2=S)cc1 | n
CCOC(=O)/C=c1\s/c(=C\c2ccc3cc(OC)ccc3c2)c(=O)n1CC(=O)NCc1ccc2c(c1)OCO2 | 335.3
Cc1cc2c(ncn2C)c(NS(=O)(=O)c2ccc(Cl)cc2)c1C | n
Cc1ccc(/C(=N/Nc2nc3ccccc3s2)C2=C(O)c3ccccc3C2=O)cc1 | n
O=C(CCNC(=O)c1ccccc1Cl)NC1=NCCS1 | n
COc1ccc(C2NC(=O)NC(C)=C2C(C)=O)cc1 (centres undefined) | n
COc1ccc(NC(=O)C2CCCN2S(=O)(=O)c2ccc(C)cc2)cc1 (centres undefined) | n
CC(C)c1ccc(NC(=O)CSc2ncccc2C(=O)Oc2cccc([N+](=O)[O-])c2)cc1 | n
N#Cc1c(N)nc2c(c1-c1ccncc1)CCCCCC2 | 450.0
CSCCC(NC(=O)c1ccc(Cl)cc1)C(=O)NC(C)(C)C (centres undefined) | n
Cc1nnc(SCC2CCCO2)n1-c1ccccc1 (centres undefined) | n
CN1CCN(S(=O)C23CC4CC(CC(C4)C2)C3)CC1 (centres undefined) | 488
CC(=O)c1ccc(NC(=O)C2C3C=CC(C3=C(c3ccccc3)c3ccccc3)C2C(=O)O)cc1 (centres undefined) | n
O=C(Nc1cccc(Cl)c1)Nc1nnc(CSCCOc2ccc(Cl)cc2)s1 | n
COC(=O)c1ccccc1S(=O)(=O)N1Cc2cc([N+](=O)[O-])ccc2Oc2ccccc21 | n
CCc1ccccc1NC(=O)c1ccc([N+](=O)[O-])s1 | n
O=C(Cn1cc(C(=O)C(F)(F)F)c2ccccc21)NCc1ccco1 | n
SMILES | INS promoter act
CCCC(C(=O)NCc1ccco1)N(C(=O)CNS(=O)(=O)c1ccccc1)c1ccc(OC)cc1 (centres undefined) | n
O=C(Cn1c(C(F)(F)F)nc2ccccc21)c1ccc(F)cc1 | 84
COc1ccc(-c2cn(/N=C/c3ccc(Cl)cc3Cl)c(N)n2)cc1 | n
COc1ccc(NC(=O)CSc2ccc3nnc(-c4cccnc4)n3n2)c(OC)c1 | n
CN1CCN(C(=O)c2ccc(-n3cccc3)cc2)CC1 | n
COc1cc(/C=N/Nc2nc3ccccc3o2)cc(OC)c1O | n
CCC(CC)C(=O)N1CCN(Cc2nc3ccccc3c(=O)[nH]2)CC1 | n
CCC(C)/C(C)=N/NC(=O)c1ccc(COc2ccc(Cl)c(C)c2)cc1 (centres undefined) | n
COC(=O)c1c(NC(=O)CN2CCC3(O)CCCCC3C2c2cc(OC)ccc2OC)sc(C)c1C (centres undefined) | n
CCOC(=O)C(Oc1ccc2c(-c3ccccc3)cc(=O)oc2c1)c1ccccc1 (centres undefined) | n
Cc1ccc(NC(=O)C(Cc2ccccc2)N2C(=O)C3C4CCC(C4)C3C2=O)cc1Cl (centres undefined) | n
COCCCNC(=S)NNC(=O)c1ccccn1 | n
Cc1cc(NC(=O)CCC(=O)N(c2ccccc2)C(C(=O)NC2CCCCC2)c2cccs2)no1 (centres undefined) | n
CC1c2c([nH]c3ccccc23)CCC1C(=O)O (centres undefined) | n
CCCCNc1c(N)n(CCCC)c(=O)[nH]c1=O | n
Cc1ccccc1NS(=O)(=O)c1ccc2[nH]c(=O)[nH]c2c1 | n
CC(C)CC(c1nnnn1CCc1ccccc1)N1CCC(C(N)=O)CC1 (centres undefined) | n
CC(C)(C)NC(=O)COC(=O)Cc1ccc(Cl)cc1 | n
CCOC(=O)Cn1c(C)nc2c(C(=O)OCC)sc(C)c2c1=O | 76
COc1ccc(C(=O)/C=C/Nc2cccc(O)c2)cc1 | 80
CCOC(=O)/C=c1\s/c(=C\c2c(OCC)ccc3ccccc23)c(=O)n1CC(=O)NCC1CCCO1 (centres undefined) | n
CCOC(=O)C1=C(CSc2nc(-c3ccccc3)ccc2C#N)OC(N)=C(C#N)C1c1ccc(OC)cc1 (centres undefined) | 83.7
COCCNC(=O)C(C)Oc1ccc(Cl)cc1Cl (centres undefined) | n
CC(C)[C@H](NC(=O)c1ccccc1)C(=O)OCC(=O)NCc1ccc(F)cc1 | n
C1=C(c2ccccc2)Nc2ccccc2N=C1c1ccccc1 | n
SMILES | INS promoter act
O=C(c1cc2c(s1)CCCC2)N1CCN(S(=O)(=O)c2ccccc2C(F)(F)F)CC1 | n
COc1ccc(S(=O)(=O)N2CCOCC2)cc1NC(=O)COc1cccnc1[N+](=O)[O-] | n
O=C(Nc1ccccc1[N+](=O)[O-])c1cccnc1Cl | n
COc1ccc(C)cc1N(C(=O)c1ccccc1F)c1nc2ccccc2s1 | n
Cc1ccc(S(=O)(=O)CC(C)N2CCN(C3CCCCC3)CC2)cc1 (centres undefined) | n
C[C@H](NC(=O)c1ccco1)C(=O)Nc1ccc(S(=O)(=O)N2CCCC2)cc1 | n
CCc1cccc(CC)c1NC(=O)CO/N=C(\C)c1cccs1 | n
c1cncc(Nc2nc(-c3ccncc3)cs2)c1 | n
Cc1ccc(C2C(C#N)=C(N)Oc3n[nH]c(-c4cccs4)c32)s1 (centres undefined) | n
Cc1[nH]n2c(=O)c3c(nc2c1-c1ccccc1)CCC3 | n
Cn1cc(Br)c(C(=O)NNC(=O)c2ccc(Cl)cc2)n1 | n
C=CCn1c(CCNC(=O)c2cccs2)nnc1SCC(=O)Nc1cccc(C(C)=O)c1 | n
Cc1cccc2cc3c(N)c(C(=O)N4CCc5ccccc54)sc3nc12 | 233
CN=c1sc2ccccc2n1CC(O)COCc1ccco1 (centres undefined) | n
CCC1(C)CC(c2nc(-c3ccc(OC)cc3)cs2)CCS1 (centres undefined) | n
COc1ccc(C(C)NC(=O)c2ccccc2)cc1 (centres undefined) | n
Cc1ccc(NS(=O)(=O)c2cc(C(=O)N(C)C)ccc2C)cc1C | n
O=C(COCc1nc2ccccc2c(=O)[nH]1)NCC1CCCCC1 | 486
Cc1nn(-c2ccccc2)c2c1C1(C(=O)N(C)c3ccccc31)C(C#N)=C(N)O2 (centres undefined) | n
Cc1ccc(S(=O)(=O)NCCNC(=O)C2CCCNC2=O)cc1 (centres undefined) | n
Cc1ccc2cc(CN(Cc3ccco3)C(=O)NCc3ccccc3)c(=O)[nH]c2c1C | 160
NC(=O)N/N=C/c1c(F)cccc1F | n
COC(=O)c1ccc(COC(=O)CNS(=O)(=O)c2ccc(C)cc2)cc1 | n
O=C(Cn1cc(C(=O)c2ccco2)c2ccccc21)NCc1ccco1 | 97
COc1ccc(-c2nnc(SCC(=O)c3ccc[nH]3)n2-c2ccccc2)cc1 | n
COc1cc(OC)c(C(=O)NNC(=S)NC2CCCCC2)cc1OC | n
Cc1ccc(-n2cc(-c3ccccc3)c3c(NN4CCOCC4)ncnc32)cc1 | n
CC(=O)c1ccc(N2CCN(C(=S)Nc3cccc(F)c3)CC2)cc1 | 138
c1ccc(CC2CCN(C3=Nc4cccc5cccc3c45)CC2)cc1 | 82.9
O=C1CCCCCC1C1(O)C(=O)Nc2ccccc21 (centres undefined) | n

Compound activity from PubChem.
